In one assay the target is Leukotriene B4 receptor (Homo sapiens, UniProt Q9NPC1+Q15722). Briefly: Inhibition of binding of [3H]LTB4 (1 nM) to intact human polymorphonuclear leukocytes (PMNs). The procedure, abridged: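 Intact donor PMNs (10^6 cells) in Ca2+/Mg2+-free HBSS with 5 mM HEPES, incubated 20 min at 4 °C with 1 nM [3H]LTB4 (7.4 TBq/mmol), with or without competitors at various concentrations. Bound label measured by filtration. […] Screening at 10 μM.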

A short description of assay [1]: (§1) Inhibition of LTB4 induced chemotaxis of isolated human PMNs. It counts as functional. The procedure, abridged: (§2)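 Human PMNs from healthy donors' heparinized blood, isolated by dextran sedimentation, Ficoll and hypotonic lysis. Cells labeled with 51Cr (1 μCi/10^6 cells, 1 h, 37 °C), resuspended at 10^7 cells/mL in Hank's buffer with 1% BSA. LTB4 plus competitors in lower Boyden–Keller chamber, two 3 μm cellulose nitrate filters, 150 min at 37 °C, 5% CO2. Lower-filter radioactivity counted, expressed as percent of control. pKB from n experiments.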

For a further assay, the species on record is Homo sapiens. The assay is described as §1. It counts as functional. Summed up: as §2

As a reminder, the IC50 is the concentration needed to halve the response being measured. Low values mean greater potency, high ones weaker potency. The term pKB denotes the KB on a negative log10 scale, so that one unit is a factor of ten. The low end stands for a large KB, the high end for a small KB.

At Leukotriene B4 receptor, `O=C([O-])C[C@]1(O)CCC[C@H](/C=C/C(=O)CCCCc2ccccc2)C1.[Na+]` displayed an IC50 greater than 10 µM.
In turn, `O=C([O-])C[C@]1(O)CCC[C@H](/C=C/C(O)(CCCCc2ccccc2)CC(=O)O)C1.[Na+]` (some centres undefined) came in with an IC50 on Leukotriene B4 receptor greater than 10 µM.
Consider `O=C([O-])/C=C1\CCC[C@H](/C=C\C(O)CCCCc2ccccc2)C1.[Na+]` (some centres undefined), for which, at Leukotriene B4 receptor, the IC50 is 1.3 µM.
With `CN(C)OC(=O)/C=C1/CCC[C@@H](/C=C/C(O)CCCCc2ccccc2)C1` (some centres undefined), the IC50 at Leukotriene B4 receptor worked out at 1 µM.
As to `CN(C)OC(=O)C[C@@]1(O)CCC[C@H](/C=C/C(O)CCCCc2ccccc2)C1` (some centres undefined), the IC50 at Leukotriene B4 receptor is 0.08 µM. For the same compound, the pKB in assay [1] is reported as 6.91.
As to `CN(C)C(=O)C[C@]1(O)CCC[C@H](/C=C/[C@H](O)CCCCc2ccccc2)C1`, the IC50 on Leukotriene B4 receptor is greater than 10 µM.
On Leukotriene B4 receptor, `CN(C)C(=O)C[C@]1(O)CCC[C@H](/C=C/[C@@H](O)CCCCc2ccccc2)C1` displayed an IC50 of 0.04 µM. In assay [1], this compound returned a pKB of 7.5.
`CN(C)OC(=O)/C=C1/CCC[C@H](/C=C/C(O)CCCCc2ccccc2)C1` (some centres undefined) came in with an IC50 on Leukotriene B4 receptor of 7 µM.
`O=C([O-])C[C@@H]1CCC[C@H](CCC(O)CCCCc2ccccc2)C1.[Na+]` (some centres undefined) showed an IC50 at Leukotriene B4 receptor of 2.6 µM.
Still for that read-out and setting: then `CN(C)OC(=O)C[C@]1(O)CCC[C@H](/C=C/C(O)CCCCc2ccccc2)C1` (some centres undefined), with greater than 10 µM.
On Leukotriene B4 receptor, `CC(=O)OC(/C=C/[C@H]1CCC/C(=C/C(=O)N(C)C)C1)CCCCc1ccccc1` (some centres undefined) gave an IC50 greater than 10 µM.
Consider `O=C([O-])C[C@]1(O)CCC[C@H](CCC(O)CCCCc2ccccc2)C1.[Na+]` (some centres undefined), for which the IC50 on Leukotriene B4 receptor came to 5.3 µM.
Take `CCCCCC(O)/C=C/[C@H]1CCC[C@@](O)(CC(=O)[O-])C1.[Na+]` (stereo in doubt; 2a): the IC50 on Leukotriene B4 receptor is greater than 10 µM.
For the compound `CCCCCC(O)/C=C/[C@H]1CCC[C@@](O)(CC(=O)[O-])C1.[Na+]` (stereo in doubt; 2b), the IC50 at Leukotriene B4 receptor worked out at 8 µM. In assay [1], the pKB is recorded as 5.1.
As to `CCCCCC(O)/C=C/[C@H]1CCC[C@](O)(CC(=O)[O-])C1.[Na+]` (stereo in doubt; 2c), at Leukotriene B4 receptor, the IC50 was greater than 10 µM.
The compound `CCCCCC(O)/C=C/[C@H]1CCC[C@](O)(CC(=O)[O-])C1.[Na+]` (stereo in doubt; 2d) came in with an IC50 at Leukotriene B4 receptor of 10 µM. Further, the pKB in the assay listed under Homo sapiens was 5.25.
`O=C([O-])C[C@]1(O)CCC[C@H](/C=C/C(O)CCCCc2ccccc2)C1.[Na+]` (stereo in doubt; 3a) registered an IC50 on Leukotriene B4 receptor greater than 10 µM.
Compound `O=C([O-])C[C@]1(O)CCC[C@H](/C=C/C(O)CCCCc2ccccc2)C1.[Na+]` (stereo in doubt; 3b) came in with an IC50 on Leukotriene B4 receptor of 0.8 µM. This compound registered a pKB in assay [1] of 6.57.
In turn, `O=C([O-])C[C@@]1(O)CCC[C@H](/C=C/C(O)CCCCc2ccccc2)C1.[Na+]` (stereo in doubt; 3c) displayed a half-inhibitory concentration (IC50) on Leukotriene B4 receptor greater than 10 µM.
Compound `O=C([O-])C[C@@]1(O)CCC[C@H](/C=C/C(O)CCCCc2ccccc2)C1.[Na+]` (stereo in doubt; 3d) registered an IC50 on Leukotriene B4 receptor of 1.5 µM. In addition, the pKB in assay [1] is 6.31.
In the case of `CCCCCCCCC(O)/C=C/[C@H]1CCC[C@@](O)(CC(=O)[O-])C1.[Na+]` (stereo in doubt; 4a), at Leukotriene B4 receptor, the IC50 is greater than 10 µM.
Consider `CCCCCCCCC(O)/C=C/[C@H]1CCC[C@@](O)(CC(=O)[O-])C1.[Na+]` (stereo in doubt; 4b), for which the IC50 at Leukotriene B4 receptor amounted to 0.9 µM. For the same compound, the pKB in the assay filed under Homo sapiens stood at 6.42.
As to `CCCCCCCCC(O)/C=C/[C@H]1CCC[C@](O)(CC(=O)[O-])C1.[Na+]` (stereo in doubt; 4c), the IC50 on Leukotriene B4 receptor stood at 4 µM.
The same measure, in the same setting: then `CCCCCCCCC(O)/C=C/[C@H]1CCC[C@](O)(CC(=O)[O-])C1.[Na+]` (stereo in doubt; 4d), with 2.5 µM.
`O=C([O-])/C=C1/CCC[C@H](/C=C/C(O)CCCCc2ccccc2)C1.[Na+]` (stereo in doubt; 10a): the IC50 at Leukotriene B4 receptor was greater than 10 µM.
On to `CN(C)C(=O)C[C@]1(O)CCC[C@H](/C=C/C(C)(O)CCCCc2ccccc2)C1` (stereo in doubt; 15b), for which the IC50 on Leukotriene B4 receptor turned out to be 7 µM.
In turn, `CN(C)C(=O)C[C@]1(O)CCC[C@H](/C=C/C(F)CCCCc2ccccc2)C1` (stereo in doubt; 16 a) displayed an IC50 on Leukotriene B4 receptor of 2 µM.
Turning to `CN(C)C(=O)C[C@]1(O)CCC[C@H](/C=C/C(F)CCCCc2ccccc2)C1` (stereo in doubt; 16b), the IC50 on Leukotriene B4 receptor came to 6.5 µM.
At Leukotriene B4 receptor, `CN(C)C(=O)C[C@]1(O)CCC[C@H](/C=C/C(C)(O)CCCCc2ccccc2)C1` (stereo in doubt; form 1) came in with an IC50 of 4.5 µM.
The same measure, in the same setting: to `O=C([O-])/C=C1/CCC[C@H](/C=C/C(O)CCCCc2ccccc2)C1.[Na+]` (stereo in doubt; form 1) belongs greater than 10 µM; to `CN(C)C(=O)C[C@]1(O)CCC[C@H](/C=C/C(C)(O)CCCCc2ccccc2)C1` (stereo in doubt; form 2), greater than 10 µM.
`O=C([O-])/C=C1/CCC[C@H](/C=C/C(O)CCCCc2ccccc2)C1.[Na+]` (stereo in doubt; form 2) registered an IC50 on Leukotriene B4 receptor of 0.5 µM.
